Active and inactive are the calls of the source. No cut-off for these calls is given here.

The record followed here is ChEMBL document CHEMBL1138502, “Discovery and biological evaluation of novel cyanoguanidine P2X(7) antagonists with analgesic activity in a rat model of neuropathic pain” (J Med Chem, 2009).

The nature of data set [1]: Selectivity for P2X7 receptor over potassium channel.
For data set [2], the target named is T1, P2X purinoceptor 4 (Homo sapiens) (UniProt Q99571).
T1 sequence (whole entry): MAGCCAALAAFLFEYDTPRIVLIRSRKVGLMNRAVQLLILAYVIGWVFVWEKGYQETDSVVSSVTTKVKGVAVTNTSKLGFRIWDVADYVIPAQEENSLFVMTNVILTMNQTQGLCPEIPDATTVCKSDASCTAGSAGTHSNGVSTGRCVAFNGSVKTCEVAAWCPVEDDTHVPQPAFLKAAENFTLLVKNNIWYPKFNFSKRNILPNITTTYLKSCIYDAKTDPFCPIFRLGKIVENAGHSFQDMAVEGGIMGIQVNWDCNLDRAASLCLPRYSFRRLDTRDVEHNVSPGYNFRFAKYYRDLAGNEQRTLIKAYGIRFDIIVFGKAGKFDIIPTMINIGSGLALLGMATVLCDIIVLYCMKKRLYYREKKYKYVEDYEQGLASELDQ
Put plainly: Activity at P2X4 receptor up to 10 uM.

Data set [3] has as its target P2Y purinoceptor 2 (Homo sapiens) (UniProt P41231). Put plainly: Activity at P2Y2 receptor up to 10 uM.
For data set [4], the system named is Rattus norvegicus. Put plainly: Antiallodynic activity in rat L5-L6 spinal nerve ligation model of neuropathic pain assessed as inhibition of mechanical allodynia at 100 umol/kg, po administered twice daily for 4 days once on day 5. The class given is functional. Details: scale not given: the % may be the effect or the level left. The method, boiled down:
(§1)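 Rats with L5-L6 spinal nerve ligation (Chung model) received vehicle (5% DMSO/PEG) or compound at 100 µmol/kg orally twice a day for four days. On day 5, vehicle or compound was given orally 1 h before von Frey testing for mechanical allodynia. Results are % effect ± SEM, N = 6 per group, with P vs the respective vehicle group.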

For data set [5], the system named is Rattus norvegicus. Put plainly: Antiallodynic activity in rat L5-L6 spinal nerve ligation model of neuropathic pain assessed as inhibition of mechanical allodynia at 100 umol/kg, po single administration. The class given is functional. Details: scale not given: the % may be the effect or the level left. In a few lines: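 Chung-model rats (L5-L6 spinal nerve ligation) were given a single oral dose, with 5% DMSO/PEG as vehicle. Mechanical allodynia was read by von Frey testing and expressed as % effect ± SEM, N = 6 per group, compared with vehicle.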

Data set [6] relates to Rattus norvegicus. Put plainly: Antinociceptive activity in ip dosed rat L5-L6 spinal nerve ligation model of neuropathic pain assessed as reduction in tactile allodynia. The class given is functional. Details: Activity: scale not given: the % may be the effect or the level left. The following applies: for ED50: Rattus norvegicus, Spinal nerve, ip. The method, boiled down:
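Intraperitoneal dosing in rats with L5-L6 spinal nerve ligation (Chung model). Tactile allodynia was measured by von Frey testing. ED50 in µmol/kg and maximum efficacy (%) are the mean of six animals.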

The target of data set [7] is T2, P2X purinoceptor 3 (Homo sapiens) (UniProt P56373).
T2 sequence (whole entry): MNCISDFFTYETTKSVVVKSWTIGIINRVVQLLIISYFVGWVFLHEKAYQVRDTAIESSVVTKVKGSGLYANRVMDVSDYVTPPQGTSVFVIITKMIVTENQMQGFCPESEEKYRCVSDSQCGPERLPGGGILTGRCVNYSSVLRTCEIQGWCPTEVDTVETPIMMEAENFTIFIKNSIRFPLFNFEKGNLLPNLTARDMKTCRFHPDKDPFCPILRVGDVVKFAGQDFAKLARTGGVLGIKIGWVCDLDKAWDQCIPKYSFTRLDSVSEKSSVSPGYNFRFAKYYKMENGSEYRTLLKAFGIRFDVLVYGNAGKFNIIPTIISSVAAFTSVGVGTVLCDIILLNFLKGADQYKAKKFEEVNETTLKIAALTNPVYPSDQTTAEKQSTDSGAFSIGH
Put plainly: Activity at P2X3 receptor up to 10 uM.

In data set [8] the test system is Rattus norvegicus. Put plainly: Antiallodynic activity in rat L5-L6 spinal nerve ligation model of neuropathic pain assessed as inhibition of mechanical allodynia after chronic administration of vehicle twice daily for 4 days followed by acute dose of 100 umol/kg, po on day 5. The format is functional. Details: scale not given: the % may be the effect or the level left. In a few lines:
as §1

Data set [9] has as its target T3, P2X purinoceptor 7 (Rattus norvegicus, UniProt Q64663).
T3 sequence (Q64663 whole entry): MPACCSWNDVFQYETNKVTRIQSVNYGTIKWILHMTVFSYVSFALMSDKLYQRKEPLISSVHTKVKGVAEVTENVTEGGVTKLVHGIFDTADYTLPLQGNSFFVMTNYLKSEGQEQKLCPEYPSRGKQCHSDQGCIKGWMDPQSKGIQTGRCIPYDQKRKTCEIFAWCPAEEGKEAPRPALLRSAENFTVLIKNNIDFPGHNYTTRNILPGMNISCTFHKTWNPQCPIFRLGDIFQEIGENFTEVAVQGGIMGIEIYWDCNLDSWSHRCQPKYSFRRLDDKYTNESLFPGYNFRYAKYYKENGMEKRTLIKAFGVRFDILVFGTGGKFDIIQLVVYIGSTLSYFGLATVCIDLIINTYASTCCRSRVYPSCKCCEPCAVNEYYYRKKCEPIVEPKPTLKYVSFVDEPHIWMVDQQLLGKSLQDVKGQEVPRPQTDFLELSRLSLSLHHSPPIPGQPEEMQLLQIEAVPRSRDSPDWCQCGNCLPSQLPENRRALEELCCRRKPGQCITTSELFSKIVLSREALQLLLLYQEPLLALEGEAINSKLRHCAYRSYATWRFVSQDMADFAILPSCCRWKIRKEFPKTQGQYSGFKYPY
Put plainly: Antagonist activity at rat cloned P2X7 receptor expressed in HEK293 cells assessed as inhibition of calcium flux by FLIPR assay. The class given is functional, cell-based. In a few lines:
(§2)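 Calcium influx read on a fluorometric imaging plate reader with Fluo-4 as the calcium-sensing dye. The P2X7 agonist was benzoylbenzoic ATP (BzATP). pIC50 values are the mean of two experiments unless otherwise indicated; some values are the mean of more than two experiments, with standard deviation shown.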

Data set [10] in a line: Bioavailability in rat at 10 umol/kg, ip. The following applies: in vivo. The class given is ADME, organism-based.
For data set [11], the target named is T4, P2X purinoceptor 7 (Homo sapiens, UniProt Q99572).
T4 sequence (Q99572 whole entry): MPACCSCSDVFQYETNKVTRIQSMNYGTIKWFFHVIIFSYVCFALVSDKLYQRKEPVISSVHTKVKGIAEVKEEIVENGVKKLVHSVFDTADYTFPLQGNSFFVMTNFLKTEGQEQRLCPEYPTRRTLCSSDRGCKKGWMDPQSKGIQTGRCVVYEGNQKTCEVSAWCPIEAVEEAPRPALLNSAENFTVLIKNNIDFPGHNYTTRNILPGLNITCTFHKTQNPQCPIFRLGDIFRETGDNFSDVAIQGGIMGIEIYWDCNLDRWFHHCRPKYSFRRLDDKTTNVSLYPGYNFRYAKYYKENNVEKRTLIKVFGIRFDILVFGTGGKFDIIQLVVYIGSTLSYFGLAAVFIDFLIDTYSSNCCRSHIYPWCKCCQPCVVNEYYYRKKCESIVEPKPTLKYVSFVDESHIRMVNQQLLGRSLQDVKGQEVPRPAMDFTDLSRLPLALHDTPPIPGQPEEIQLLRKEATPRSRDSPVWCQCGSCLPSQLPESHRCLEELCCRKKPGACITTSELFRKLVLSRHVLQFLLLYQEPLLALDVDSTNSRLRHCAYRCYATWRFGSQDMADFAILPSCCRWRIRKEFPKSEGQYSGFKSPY
Description: Antagonist activity at human cloned P2X7 receptor expressed in HEK293 cells assessed as inhibition of calcium flux by FLIPR assay. The format is functional, cell-based. In a few lines:
as §2
For orientation: A change in cytosolic calcium serves as a functional read-out for many receptors and channels.

Data set [12] is described as follows: Oral bioavailability in rat. The class given is ADME, organism-based. The following applies: in vivo.

Sequence of P2Y purinoceptor 2 (Homo sapiens) (P41231 whole entry): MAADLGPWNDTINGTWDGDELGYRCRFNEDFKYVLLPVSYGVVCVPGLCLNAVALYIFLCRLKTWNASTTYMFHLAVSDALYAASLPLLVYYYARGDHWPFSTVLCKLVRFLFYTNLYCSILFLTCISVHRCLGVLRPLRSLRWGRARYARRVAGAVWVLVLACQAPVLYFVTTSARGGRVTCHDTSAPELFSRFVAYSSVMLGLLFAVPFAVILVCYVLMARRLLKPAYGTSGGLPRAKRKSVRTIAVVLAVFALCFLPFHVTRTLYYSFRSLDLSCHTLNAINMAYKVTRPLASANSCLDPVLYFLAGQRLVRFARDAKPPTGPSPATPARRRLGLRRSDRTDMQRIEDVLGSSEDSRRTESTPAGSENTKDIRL

In the case of `CC(Cl)(Cl)C(NC(=O)c1ccc(Cl)cc1)N/C(=N/C#N)Nc1cccnc1Cl` (stereo not given), in data set [1], the Selectivity ratio is 100.
Usually ED50 stands for the dose that gives a 50% effect, or the effect in half of the subjects. As to `Cc1ncccc1N/C(=N\C#N)NC(NC(=O)Cc1ccc(Cl)cc1)C(C)(C)C` (stereo not given), the result in data set [2], in data set [3] and in data set [7] was inactive. The Activity in data set [4] is listed as 61%; in data set [5], 45%; in data set [6], 82%; in data set [8], 44%. Also, the ED50 in [6] amounted to 38 µmol/kg.
With `COc1ccc(CC(=O)NC(N/C(=N/C#N)Nc2cc(C)ccc2C)C(C)(C)C)cc1OC` (stereo not given), the result in [2], in [3] and in [7] was inactive.
For `COc1ncccc1N/C(=N\C#N)NC(NC(=O)c1ccc(Cl)cc1)C(C)(Cl)Cl` (stereo not given), in data set [1], the Selectivity ratio is 100.
One may read the IC50 as the point on the concentration scale where inhibition reaches its midpoint. In general, bioavailability refers to dose-corrected exposure relative to a reference, in per cent. Consider `CC(C)(C)C(NC(=O)Cc1ccc(Cl)cc1)N/C(=N/C#N)Nc1cccc2ncccc12` (stereo not given), for which, in [9], the IC50 was 6.31 nM. For the same molecule, the bioavailability in [10] is 66%. Moreover, the IC50 in data set [11] was 10 nM. In [6], the Activity came to 68% and the ED50 amounted to 55 µmol/kg.
With `COc1ccc(CC(=O)NC(N/C(=N/C#N)Nc2ccccc2C)C(C)(C)C)cc1OC` (stereo in doubt; 13), the result in [2], in [3] and in data set [7] was inactive. Further, the Activity in data set [6] came to 59%. Besides, in data set [6], the ED50 came out at 77 µmol/kg.
Consider `Cc1ncccc1N/C(=N\C#N)NC(NC(=O)Cc1ccc(F)cc1)C(C)(C)C` (stereo not given), for which, in data set [9], the IC50 is 398 nM. Also, the bioavailability in data set [10] worked out at 52%. Further, the IC50 in data set [11] is 100 nM. Also, in data set [6], the Activity stood at 0% and the ED50 was > 300 µmol/kg.
`Cc1ncccc1NC(=NC(NC(=O)Cc1ccc(Cl)cc1)C(C)(C)C)NC#N` (stereo not given): the values for the 50% inhibitory concentration (IC50) in [9] and in data set [11] were 39.8 nM and 31.6 nM, respectively. Besides, the bioavailability in data set [12] is 36%; in data set [10] it was 54%.
For the molecule `COc1ccc(CC(=O)NC(NC(=NC#N)Nc2ccccc2C)C(C)(C)C)cc1OC` (stereo in doubt; 13), the IC50 in [9] is 12.6 nM; in data set [11] it was 126 nM. The molecule also showed a bioavailability in data set [10] of 90%.
On to `COc1ccc(CC(=O)NC(N=C(NC#N)Nc2ccccc2F)C(C)(C)C)cc1OC` (stereo not given), for which the IC50 in [9] is 12.6 nM; in data set [11] it was 200 nM.
For the molecule `COc1ccc(CC(=O)NC(N=C(NC#N)Nc2cc(C)ccc2C)C(C)(C)C)cc1OC` (stereo not given), the IC50 in data set [9] was 3.16 nM; in data set [11] it was 63.1 nM.
In the same order, the values of `COc1ccc(C(=O)NC(N=C(NC#N)Nc2ccccc2C)C(C)(C)C)cc1` (stereo not given) are 2510 nM and 7940 nM.
On to `COc1ccc(CC(=O)NC(N/C(=N/C#N)Nc2cccc3ncccc23)C(C)(C)C)cc1OC` (stereo not given), for which the outcome in data set [2], in [3] and in data set [7] was inactive. For the same molecule, the bioavailability in data set [10] amounted to 79%. Further, the IC50 in [11] was 39.8 nM. The Activity in data set [6] is recorded as 65%. In addition, the ED50 in [6] was found to be 41 µmol/kg.
Take `COc1ccc(C(=O)NC(N=C(NC#N)Nc2ccccc2C)C(C)(C)C)cc1OC` (stereo not given): the values for the IC50 in data set [9] and in data set [11] were 631 nM and 5010 nM, respectively.
